A selection: hits, their analogues and other compounds. The true share with any hit is near 3.7%.
rCAG RNA binder = binds r(CAG) RNA repeats; r(CAG) RNA repeat, TO-PRO-1 dye displacement fluorescence; inhibition, % at 3 µM; 1.3% of 370,000 active; AID 651821;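 active = inhibition above the plate cutoff, the mean of all test compounds on that plate plus 3 SD, cut at about 35% in these data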;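 also: 0% = DMSO alone and 100% = 100 µM mitoxantrone as full dye displacement; higher means more dye released from RNA so lower well fluorescence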
TAAR1 antagonist = antagonists of human TAAR1. CHO RD-HGA16 TAAR1, Fluo-8 calcium fluorescence, antagonist. Q96RJ0. 1.5% of 360,000 active. inhibition, % at 3 µM;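 active = inhibition above a per-plate cutoff, the mean inhibition of test compounds on that plate plus 3 SD, cut at about 49% in these data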;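 also: 0% = DMSO plus EC80 beta-PEA response and 100% = DMSO alone without agonist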
Target sequence (Q96RJ0 whole entry, looked up): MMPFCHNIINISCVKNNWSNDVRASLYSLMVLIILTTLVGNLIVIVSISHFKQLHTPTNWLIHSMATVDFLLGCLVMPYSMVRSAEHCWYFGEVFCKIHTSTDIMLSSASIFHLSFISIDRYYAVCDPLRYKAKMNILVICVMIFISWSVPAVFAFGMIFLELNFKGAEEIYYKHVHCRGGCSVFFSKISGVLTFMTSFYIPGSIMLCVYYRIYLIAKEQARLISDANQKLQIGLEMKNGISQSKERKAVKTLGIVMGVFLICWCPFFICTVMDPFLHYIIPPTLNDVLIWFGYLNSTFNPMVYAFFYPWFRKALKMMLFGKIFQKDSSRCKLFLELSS
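Material: CHO RD-HGA16 cells bearing hTAAR1; compound dosing: one-point dosing, 3 µM nominal final; schedule: dye loading 75 min at 37 °C, then 30 min room temperature; measured by: calcium fluorescence with Fluo-8; control set: vehicle and agonist controls; replication: n of 1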
TAAR1 ag = agonists of human TAAR1. Q96RJ0. CHO RD-HGA16 TAAR1, Fluo-8 calcium fluorescence; vehicle wells 0%, saturating PEA agonist 100%. activation, % at 3 µM. 0.99% of 360,000 active. AID 624467;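 active = activation above the mean activation of all test compounds in the run plus 3 SD, cut at about 38% in these data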
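Test system: RD-HGA16 (CHO) cells co-expressing Gα16 and hTAAR1 | Doses: Single dose, 3 µM | Schedule: 17-24 h seeding, 75 min 37 °C dye, 30 min RT | Evaluation: % activation from peak over basal fluorescence ratio, DMSO-to-PEA scaled | Technique: Kinetic Fluo-8 calcium fluorescence | Benchmarks: Low control DMSO, high control PEA (EC100)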
HCV core dimer = HCV core protein dimerization inhibition; TR-FRET GST/Flag-core106 dimerization, 1536-well; inhibition, % at 5 µM; 0.33% of 300,000 active;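 active = inhibition above the mean of all tested compounds plus 3 SD, set per screening campaign, cut at about 45% in these data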
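Test system: GST/Flag-tagged HCV core106 proteins; Medium: KF-containing HEPES buffer, pH 7.45, DTT, CHAPS, BSA; Times: compound-protein-antibody incubation 4 h at 22.5 °C; Detection: TR-FRET 671 and 617 nm emission; Benchmarks: wells lacking GST-core106 and wells with excess unlabelled core106.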
HCV NS3 hel inh = blocks Hepatitis C virus NS3 helicase unwinding; NS3 helicase DNA unwinding, Cy5 molecular beacon fluorescence; inhibition, % at 10.9 µM; 0.56% of 290,000 active; AID 1800;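 active = inhibition above the mean of all tested compounds plus 3 SD, set per campaign, cut at about 35% in these data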;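 also: 0% = DMSO wells and 100% = thioflavine S control wells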
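Assay system – hepatitis C virus NS3 helicase domain fragment enzyme · Buffer or medium – MOPS pH 6.5, MgCl2, DTT, Tween20, BSA · Reagent – Cy5/quencher beacon DNA duplex and ATP to start · Compound – single 10.9 µM dose · Timing – 1 h at 25 °C · Technique – Cy5 beacon fluorescence read at start and 1 h · Measure – % inhibition of unwinding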
rCAG bind conf = r(CAG) RNA repeat binding, confirmation; shares compounds with rCAG RNA binder; TO-PRO-1 dye displacement fluorescence; inhibition, % at 3 µM; 70% of 4,300 active; AID 652065;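 active = inhibition above a per-plate cutoff, the mean inhibition of sample wells plus 3 SD, cut at about 35% in these data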;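 also: loss of TO-PRO-1 fluorescence as compound displaces dye from 1x1 AA loop RNA; 0% = DMSO only wells and 100% = 100 µM mitoxantrone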
dCAG dye counter = DNA CAG dye complex inhibition counter-screen | shares compounds with rCAG RNA binder | d(CAG) DNA oligo TO-PRO-1 dye displacement, fluorescence | inhibition, % at 3 µM | 94% of 4,300 active | AID 652068;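 active = inhibition above its plate's cutoff, the mean test-well inhibition plus 3 SD, cut at about 4.8% in these data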;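 also: 0% = DNA dye mix with DMSO and 100% = 100 µM mitoxantrone; hits displace the dye from DNA and so lower well fluorescence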
* hit, by the source's call; · = no result given.

SMILES	rCAG RNA binder	TAAR1 antagonist	TAAR1 ag	HCV core dimer	HCV NS3 hel inh	rCAG bind conf	dCAG dye counter
Fc1ccccc1-c1n[nH]c(=S)n1N=Cc1ccc(-c2ccccc2)cc1	60*	·	·	·	·	48*	14*
Cc1ccc(-c2nc3ccc(Cl)cn3c2Cc2cccc(F)c2)cc1	38*	-27	-2	·	·	3	3
CS(=O)(=O)Nc1cccc(NC(=O)c2ccc(-c3ccc(F)c(F)c3)c3ccoc23)c1	11	37	4	·	·	·	·
O=C1C2C3CCCC3=C3CCCC3C2C(=O)N1c1cccc(Cl)c1 (stereo not drawn)	5	14	3	31	9	·	·
CC(C)NC(=O)Cn1c(-c2cncs2)nc2ccccc21	1	·	·	·	·	·	·
CCC(CC)c1nn2c(N)c(/C=C3\C=Nc4ccccc43)c(=O)nc2s1	9	-42	-1	1	11	·	·
CN1CCCCC(NC(=O)CSc2ccccc2)C1=O (stereo not drawn)	1	16	-1	·	·	·	·
Cc1ccc2c(c1)c(CC(=O)Nc1ccc(C)c(F)c1)c(C(=O)O)n2C	49*	-18	0	6	-8	44*	13*
O=C1Nc2ccc(Br)cc2C12NNc1ccccc1O2 (stereo not drawn)	61*	21	22	-21	-11	58*	48*
COc1ccc(/C=C2/C(=O)ON=C2c2ccccc2)cc1OC	6	1	2	2	6	·	·
NN=C1c2ccccc2C(=O)C1C(=O)C(c1ccccc1)c1ccccc1 (stereo not drawn)	45*	2	8	·	·	44*	28*
CCc1cc2cccc(C)c2nc1SCC(=O)NC1CCCC1	-6	-17	6	-2	-2	·	·
CCOC(=O)CC(=O)CSc1nc2c(sc(=S)n2-c2ccc(C)c(C)c2)c(=O)[nH]1	70*	-33	-3	16	-4	63*	23*
CC1(C(=O)NS(=O)(=O)Cc2cccc(Cl)c2)CCN1C(=O)C/C=C/c1ccccc1 (stereo not drawn)	39*	2	0	·	·	35*	8.3*
O=C(NCCc1ccccc1)C1=COCCO1	2	2	0	-1	·	·	·
COC(=O)[C@]12C[C@H](CC(=O)NCC34CC5CC(CC(C5)C3)C4)C(=O)N(Cc3ccc(Cl)cc3Cl)C1=C[C@H](C(C)C)O[C@@H]2C1CC1	14	·	·	·	·	·	·
Nc1ccn([C@@H]2O[C@H](C(=O)N[C@H](Cc3ccccc3)C(=O)NCC(=O)N3CCOCC3)[C@@H](O)[C@H]2O)c(=O)n1	3	-15	0	·	·	·	·
COC(=O)[C@]12C[C@H](CC(=O)NCC34CC5CC(CC(C5)C3)C4)C(=O)N(Cc3ccc(Cl)cc3Cl)C1=C[C@H](C(C)(C)C)O[C@@H]2C	2	·	·	·	·	·	·
CC1CCN(S(=O)(=O)c2nnc(NC(=O)c3ccccc3Br)s2)CC1	37*	-5	2	11	-11	28	6.5*
COc1ccc(C(=O)NCC2CCN(C(=O)C(=O)c3cccs3)CC2)c(OC)c1	0	-12	0	·	·	·	·
COc1cc(C)ccc1S(=O)(=O)NC(=O)Cn1nnc(COc2ccc3c(c2)CCCC3)c1C	48*	-6	0	·	·	42*	12*
Cc1cc(C(=O)NCc2ccco2)c2cc(F)ccc2n1	3	7	1	2	5	·	·
Cc1ccc(C)c(NC(=O)CSc2nc3nc(-c4cccs4)cc(C(F)(F)F)c3c(=O)[nH]2)c1	58*	-17	-3	33	11	83*	47*
Cc1ccc(C)c(OC(C)C(=O)Nc2ccc(S(=O)(=O)Nc3nccs3)cc2)c1 (stereo not drawn)	55*	-6	0	8	7	48*	18*
CC(C)C[C@H](NC(=O)c1nccs1)C(=O)N1CCC[C@H]1C(=O)NCc1ccccc1	1	4	3	·	·	·	·
SMILES	rCAG RNA binder	TAAR1 antagonist	TAAR1 ag	HCV core dimer	HCV NS3 hel inh	rCAG bind conf	dCAG dye counter
CCn1c(C)nc2cc(C(=O)NNC(=S)Nc3ccccc3Cl)ccc21	24	10	0	1	-2	·	·
CC1(C(=O)NS(=O)(=O)c2ccc(C#N)cc2)CCN1C(=O)Cc1ccc(-c2ccccc2)cc1 (stereo not drawn)	42*	-11	6	·	·	43*	11*
Cc1ccc2nc(-c3ccc(NS(=O)(=O)c4c(C)n(C)c(=O)n(C)c4=O)cc3)sc2c1	7	11	13	16	36	·	·
Cc1nn(-c2cccc(Cl)c2)c2c1C(c1cccnc1)C(C#N)=C(N)O2 (stereo not drawn)	20	-8	10	1	34	·	·
CC1(C(=O)NS(=O)(=O)c2cccc(OC(F)F)c2)CCN1C(=O)Cc1ccccc1 (stereo not drawn)	4	-7	0	·	·	·	·
O=S(=O)(Nc1ccc(-c2nc3cccnc3s2)cc1)c1cc(F)ccc1F	45*	12	0	12	-1	35*	9.2*
Cc1ccc(NC(=O)OC2CC3CC2[C@H]2CCCCN2C3)cc1C (stereo partly drawn)	3	·	·	·	·	·	·
COC(=O)[C@]12C[C@H](CC(=O)N3CCN(C(=O)c4ccco4)CC3)C(=O)N(CCc3ccc(OC)c(OC)c3)C1=C[C@H](C1CCCC1)O[C@@H]2C	7	·	·	·	·	·	·
Cc1cc(NS(=O)(=O)c2ccc(NC(=O)COc3ccc(Cl)c(C)c3)cc2)no1	41*	-4	0	·	3	32	8.3*
Cc1ccc(/C=N/NC(=O)Cn2nnc(N)n2)cc1	2	-20	3	-2	9	·	·
Cc1ccc(CSc2nc3c(c(SCC(=O)O)n2)CCCC3)cc1	36*	-18	1	9	23	23	5.7*
O=C(/C=C/c1ccc(Cl)cc1)NC(=S)Nc1ccccc1C(=O)O	35*	-2	5	8	19	33	9.1*

From PubChem
